Assay results collected from several papers.
Lines come from different studies, so protocols differ.
Organism: Trypanosoma brucei
Effect on: parasite growth

SMILES | assay | system | setting | EC50 [nM]
Cc1ccc(Cn2cc(C(=O)N/N=C/c3ccc([N+](=O)[O-])s3)c(=O)c3cc(Br)ccc32)cc1 | resazurin |  | 72 h | 140
O=c1c(O[C@@H]2O[C@H](CO)[C@H](O)[C@H](O)[C@H]2O)c(-c2ccc(O)c(O)c2)oc2cc(O)cc(O)c12 | resazurin |  | 48 h | 50000
Cc1cc(C)c(C#N)c(SCC(=O)c2ccccc2O)n1 | resazurin |  |  | > 64000
CCCCCC(=O)NC(Cc1ccc(NC(=O)OC(C)(C)C)cc1)C(=O)NC(Cc1ccc(NC(=O)OC(C)(C)C)cc1)C(=O)NC(CC(C)C)C(=O)C1(C)CO1 (stereo not drawn) | SYBR Green |  | 72 h | 465
O=C(N/N=C/c1ccc([N+](=O)[O-])o1)c1cn(Cc2ccccc2)c2ccccc2c1=O | resazurin |  | 72 h | 570
N=C(N)c1ccc(OCCCCCOc2ccc(C(=N)N)cc2)cc1 | SYBR Green | RHODESIENSE |  | 27
O=C(N/N=C/c1ccc([N+](=O)[O-])o1)c1cn(Cc2ccccc2)c2ccc(Oc3ccccc3)cc2c1=O | resazurin |  | 72 h | 320
COc1cc(C)c(C#N)c(SCC(=O)c2ccccc2)n1 | resazurin | RHODESIENSE |  | 32800
C[C@@H]1C/C=C/C=C/C=C/C=C/[C@H](O[C@@H]2O[C@H](C)[C@@H](O)[C@H](N)[C@@H]2O)C[C@@H]2O[C@](O)(C[C@@H](O)C[C@H]3O[C@@H]3/C=C/C(=O)O1)C[C@H](O)[C@H]2C(=O)O | resazurin |  | 48 h | 12000
CCCCCC(=O)NC(Cc1c[nH]c2ccccc12)C(=O)NC(Cc1c[nH]c2ccccc12)C(=O)NC(CC(C)C)C(=O)C1(C)CO1 (stereo not drawn) | SYBR Green |  | 72 h | < 500
COc1ccc2c(c1)c(=O)c(C(=O)NN)cn2Cc1ccc(C)cc1 | resazurin |  | 72 h | > 4000
Cc1cc(C)c(C#N)c(SCC(=O)c2ccccc2C)n1 | resazurin |  |  | 25800
